Measurements: ChEMBL document CHEMBL4049446 (J Med Chem, 2017)

Legend:
[1] = system: Human immunodeficiency virus 1; test: Antiviral activity against HIV1 Lai infected in human MT2 cells; format: functional, cell-based; conditions: Human immunodeficiency virus 1, M:B_Lai
[2] = Inhibition of HIV1 protease expressed in Escherichia coli using 2-aminobenzoyl-Thr-Ile-Nle-Phe(p-N02)-Gln-Arg-NH as substrate preincubated for 5 to 10 mins followed by substrate addition measured after 1 hr by fluorescence assay; design: species or system Human immunodeficiency virus 1
[3] = system: Human immunodeficiency virus 1; test: Antiviral activity against darunavir-resistant HIV1 derived from 51 passages harboring protease L10I/I15V/K20R/L24I/V32I/L33F/M36I/M46L/I54M/L63P/K70Q/V82I/I84V/L89M mutant infected in human MT4 cells assessed as reduction in p24 Gag protein production after 7 days by chemiluminescent enzyme immunoassay; format: functional, cell-based; conditions: Human immunodeficiency virus 1, MT4, 168 h
[4] = system: Human immunodeficiency virus 1; test: Antiviral activity against darunavir-resistant HIV1 derived from 20 passages harboring protease L10I/I15V/K20R/L24I/V32I/M36I/M46L/L63P/V82A/L89M mutant infected in human MT4 cells assessed as reduction in p24 Gag protein production after 7 days by chemiluminescent enzyme immunoassay; format: functional, cell-based; conditions: Human immunodeficiency virus 1, MT4, 168 h
In short: (§1)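 MT-4 cells (1×10^4) exposed to 50 TCID50 of wild-type HIV-1 NL4-3 or DRV-selected variants (20, 30 or 51 passages) and cultured with various inhibitor concentrations. IC50 read by p24 assay. Run in triplicate; mean ± 1 standard deviation from three independent experiments.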

[5] = system: Human immunodeficiency virus 1; test: Ratio of IC50 for darunavir-resistant HIV1 derived from 51 passages harboring protease L10I/I15V/K20R/L24I/V32I/L33F/M36I/M46L/I54M/L63P/K70Q/V82I/I84V/L89M mutant infected in human MT4 cells to IC50 for wild type HIV1 NL4.3 infected in human MT4 cells; format: functional
In short: (§2)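 Fold change is the IC50 against each resistant variant divided by the IC50 against wild-type HIV-1 NL4-3, measured in the same triplicate antiviral assays (three independent experiments).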

[6] = system: Human immunodeficiency virus 1; test: Antiviral activity against darunavir-resistant HIV1 derived from 30 passages harboring protease L10I/I15V/K20R/L24I/V32I/M36I/M46L/L63P/K70R/V82A/I84V/L89M mutant infected in human MT4 cells assessed as reduction in p24 Gag protein production after 7 days by chemiluminescent enzyme immunoassay; format: functional, cell-based; conditions: Human immunodeficiency virus 1, MT4, 168 h; in short: as §1
[7] = system: Human immunodeficiency virus 1; test: Ratio of IC50 for darunavir-resistant HIV1 derived from 30 passages harboring protease L10I/I15V/K20R/L24I/V32I/M36I/M46L/L63P/K70R/V82A/I84V/L89M mutant infected in human MT4 cells to IC50 for wild type HIV1 NL4.3 infected in human MT4 cells; format: functional; in short: as §2
[8] = system: Human immunodeficiency virus 1; test: Antiviral activity against wild type HIV1 NL4-3 infected in human MT4 cells assessed as reduction in p24 Gag protein production after 7 days by chemiluminescent enzyme immunoassay; format: functional, cell-based; conditions: Human immunodeficiency virus 1, NL4-3, MT4, 168 h
[9] = system: Human immunodeficiency virus 1; test: Ratio of IC50 for darunavir-resistant HIV1 derived from 20 passages harboring protease L10I/I15V/K20R/L24I/V32I/M36I/M46L/L63P/V82A/L89M mutant infected in human MT4 cells to IC50 for wild type HIV1 NL4.3 infected in human MT4 cells; format: functional; in short: as §2
[10] = system: Human immunodeficiency virus 1; test: Antiviral activity against lopinavir-resistant HIV1 NL4-3 harboring protease L10F/V32I/M46I/I47A/A71V/I84V mutant infected in human MT4 cells assessed as reduction in p24 Gag protein production after 7 days by chemiluminescent enzyme immunoassay; format: functional, cell-based; conditions: Human immunodeficiency virus 1, NL4-3, MT4, 168 h
In short: (§3)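 Variants are HIV-1 NL4-3 selected in vitro under protease inhibitors: APV, ATV, IDV, LPV, NFV and SQV at 5 µM, TPV at 15 µM. Assays run in triplicate; IC50 given as mean ± 1 standard deviation from three independent experiments.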

[11] = system: Human immunodeficiency virus 1; test: Antiviral activity against saquinavir-resistant HIV1 NL4-3 harboring protease L10I/N37D/G48V/I54V/L63P/G73C/I84V/L90M mutant infected in human MT4 cells assessed as reduction in p24 Gag protein production after 7 days by chemiluminescent enzyme immunoassay; format: functional, cell-based; conditions: Human immunodeficiency virus 1, NL4-3, MT4, 168 h; in short: as §3
[12] = system: Human immunodeficiency virus 1; test: Antiviral activity against nelfinavir-resistant HIV1 NL4-3 harboring protease L10F/K20T/D30N/K45I/A71V/V77I mutant infected in human MT4 cells assessed as reduction in p24 Gag protein production after 7 days by chemiluminescent enzyme immunoassay; format: functional, cell-based; conditions: Human immunodeficiency virus 1, NL4-3, MT4, 168 h; in short: as §3
[13] = system: Human immunodeficiency virus 1; test: Antiviral activity against amprenavir-resistant HIV1 NL4-3 harboring protease L10F/V32I/L33F/M46L/I54M/A71V mutant infected in human MT4 cells assessed as reduction in p24 Gag protein production after 7 days by chemiluminescent enzyme immunoassay; format: functional, cell-based; conditions: Human immunodeficiency virus 1, NL4-3, MT4, 168 h; in short: as §3
[14] = system: Human immunodeficiency virus 1; test: Ratio of IC50 for tipranavir-resistant HIV1 NL4-3 harboring protease L10I/L33I/M36I/M46I/I54V/K55R/I62V/L63P/A71V/G73S/V82T/L90M/I93L mutant infected in human MT4 cells to IC50 for wild type HIV1 NL4.3 infected in human MT4 cells; format: functional; in short: as §2
[15] = system: Human immunodeficiency virus 1; test: Ratio of IC50 for atazanavir-resistant HIV1 NL4-3 harboring protease L23I/E34Q/K43I/M46I/I50L/G51A/L63P/A71V/V82A/T91A mutant infected in human MT4 cells to IC50 for wild type HIV1 NL4.3 infected in human MT4 cells; format: functional; in short: as §2
[16] = system: Human immunodeficiency virus 1; test: Ratio of IC50 for amprenavir-resistant HIV1 NL4-3 harboring protease L10F/V32I/L33F/M46L/I54M/A71V mutant infected in human MT4 cells to IC50 for wild type HIV1 NL4.3 infected in human MT4 cells; format: functional; in short: as §2
[17] = system: Human immunodeficiency virus 1; test: Antiviral activity against tipranavir-resistant HIV1 NL4-3 harboring protease L10I/L33I/M36I/M46I/I54V/K55R/I62V/L63P/A71V/G73S/V82T/L90M/I93L mutant infected in human MT4 cells assessed as reduction in p24 Gag protein production after 7 days by chemiluminescent enzyme immunoassay; format: functional, cell-based; conditions: Human immunodeficiency virus 1, NL4-3, MT4, 168 h; in short: as §3
[18] = system: Human immunodeficiency virus 1; test: Antiviral activity against indinavir-resistant HIV1 NL4-3 harboring protease L10F/L24I/M46I/I54V/L63P/A71V/G73S/V82T mutant infected in human MT4 cells assessed as reduction in p24 Gag protein production after 7 days by chemiluminescent enzyme immunoassay; format: functional, cell-based; conditions: Human immunodeficiency virus 1, NL4-3, MT4, 168 h; in short: as §3
[19] = system: Human immunodeficiency virus 1; test: Ratio of IC50 for nelfinavir-resistant HIV1 NL4-3 harboring protease L10F/K20T/D30N/K45I/A71V/V77I mutant infected in human MT4 cells to IC50 for wild type HIV1 NL4.3 infected in human MT4 cells; format: functional; in short: as §2
[20] = system: Human immunodeficiency virus 1; test: Ratio of IC50 for indinavir-resistant HIV1 NL4-3 harboring protease L10F/L24I/M46I/I54V/L63P/A71V/G73S/V82T mutant infected in human MT4 cells to IC50 for wild type HIV1 NL4.3 infected in human MT4 cells; format: functional; in short: as §2
[21] = system: Human immunodeficiency virus 1; test: Antiviral activity against atazanavir-resistant HIV1 NL4-3 harboring protease L23I/E34Q/K43I/M46I/I50L/G51A/L63P/A71V/V82A/T91A mutant infected in human MT4 cells assessed as reduction in p24 Gag protein production after 7 days by chemiluminescent enzyme immunoassay; format: functional, cell-based; conditions: Human immunodeficiency virus 1, NL4-3, MT4, 168 h; in short: as §3
[22] = system: Human immunodeficiency virus 1; test: Ratio of IC50 for saquinavir-resistant HIV1 NL4-3 harboring protease L10I/N37D/G48V/I54V/L63P/G73C/I84V/L90M mutant infected in human MT4 cells to IC50 for wild type HIV1 NL4.3 infected in human MT4 cells; format: functional; in short: as §2
[23] = system: Human immunodeficiency virus 1; test: Ratio of IC50 for lopinavir-resistant HIV1 NL4-3 harboring protease L10F/V32I/M46I/I47A/A71V/I84V mutant infected in human MT4 cells to IC50 for wild type HIV1 NL4.3 infected in human MT4 cells; format: functional; in short: as §2

Compound	IC50 [1]	Ki [2]	IC50 [3]	IC50 [4]	Ratio IC50 [5]	IC50 [6]	Ratio IC50 [7]	IC50 [8]	Ratio IC50 [9]	IC50 [10]	IC50 [11]	IC50 [12]	IC50 [13]	Ratio IC50 [14]	Ratio IC50 [15]	Ratio IC50 [16]	IC50 [17]	IC50 [18]	Ratio IC50 [19]	Ratio IC50 [20]	further results
CC(C)(C)NC(=O)[C@@H]1C[C@@H]2CCCC[C@@H]2CN1C[C@@H](O)[C@H](Cc1ccccc1)NC(=O)[C@H](CC(N)=O)NC(=O)c1ccc2ccccc2n1	21 nM	–	–	–	–	–	–	–	–	–	–	–	–	–	–	–	–	–	–	–	–
CC(C)CN(C[C@@H](O)[C@H](Cc1ccccc1)NC(=O)O[C@H]1CO[C@H]2OCC[C@H]21)S(=O)(=O)c1ccc2nc(NC3CC3)sc2c1	1.9 nM	0.01 nM	480 nM	7.7 nM	240	30 nM	15	2 nM	4	–	–	–	–	–	–	–	–	–	–	–	–
COc1ccc(S(=O)(=O)N(CC(C)C)C[C@@H](O)[C@H](Cc2ccccc2)NC(=O)O[C@H]2C3CO[C@H]4OCC2C4C3)cc1 (some centres not stated)	2.7 nM	0.014 nM	–	–	–	–	–	–	–	–	–	–	–	–	–	–	–	–	–	–	–
CC(C)CN(C[C@@H](O)[C@H](Cc1ccccc1)NC(=O)O[C@H]1C2CO[C@H]3OCC1C3C2)S(=O)(=O)c1ccc(N)cc1 (some centres not stated)	2.8 nM	0.013 nM	> 1000 nM	30 nM	>303	340 nM	103	3.3 nM	9	–	–	–	–	–	–	–	–	–	–	–	–
COc1ccc(S(=O)(=O)N(CC(C)C)C[C@@H](O)[C@H](Cc2ccccc2)NC(=O)O[C@@H]2C3CO[C@H]4OCC2C4C3)cc1 (some centres not stated)	> 1000 nM	10.8 nM	–	–	–	–	–	–	–	–	–	–	–	–	–	–	–	–	–	–	–
CC(C)CN(C[C@@H](O)[C@H](Cc1ccccc1)NC(=O)O[C@H]1C2CO[C@H]3OCC1C3C2)S(=O)(=O)c1ccc2nc(NC3CC3)sc2c1 (some centres not stated)	0.26 nM	0.04 nM	35 nM	0.17 nM	90	1.8 nM	5	0.39 nM	0.4	0.0026 nM	0.03 nM	0.028 nM	0.27 nM	0.15	0.5	0.7	0.057 nM	0.012 nM	0.07	0.03	IC50 [21]: 0.19 nM; Ratio IC50 [22]: 0.08; Ratio IC50 [23]: 0.007
COC(=O)N[C@H](C(=O)N[C@@H](Cc1ccccc1)[C@@H](O)CN(Cc1ccc(-c2ccccn2)cc1)NC(=O)[C@@H](NC(=O)OC)C(C)(C)C)C(C)(C)C [ATAZANAVIR]	–	–	–	–	–	–	–	4.2 nM	–	45 nM	510 nM	17 nM	3.8 nM	>238	>238	0.9	> 1000 nM	62 nM	4	15	IC50 [21]: > 1000 nM; Ratio IC50 [22]: 121; Ratio IC50 [23]: 11
Cc1cccc(C)c1OCC(=O)N[C@@H](Cc1ccccc1)[C@@H](O)C[C@H](Cc1ccccc1)NC(=O)[C@H](C(C)C)N1CCCNC1=O [LOPINAVIR]	–	–	> 1000 nM	> 1000 nM	>50	> 1000 nM	>50	20 nM	>50	> 1000 nM	> 1000 nM	42 nM	310 nM	>50	17	16	> 1000 nM	170 nM	2	9	IC50 [21]: 330 nM; Ratio IC50 [22]: >50; Ratio IC50 [23]: >50
